Shown are actives, neighbours in structure and some others; about 1.6% of the full set was active somewhere.
T cell modulator: modulates CD8 T cell binding to vesicles | response (vesicle binding), % at 7 µM | 2C CD8+ T cell-vesicle binding, flow cytometry; hits give low values | actives 0.068% (n = 330,000) | AID 2052;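 active = response, share of CD8 T cells binding vesicles, and their 90th percentile fluorescence all below set limits, cut at about 80% in these data, passing the limit was not always enough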;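 note: values below 100% mean blocked vesicle binding to the CD8+ T cells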
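Material: murine 2C transgenic CD8+ T lymphocytes / Also added: QL9-peptide-loaded Drosophila micro-vesicles bearing Ld, ICAM-1 and B7-1 / Schedule: binding step 1.5 h, 37 °C, antibody labelling 20 min, ice / Signal: flow cytometry, PE anti-B7-1 (FL2) versus Alexa647 anti-CD8 (FL8), PFA-fixed / Evaluation: percent CD8+ FL2 mean versus row control / Benchmarks: naked versus QL9-loaded vesicles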
LANA-H2B inh: blocks KSHV LANA binding to histone H2A/H2B | cell-free LANA-H2A/H2B peptide, fluorescence polarization | actives 0.6% (n = 320,000) | AID 2629 | inhibition, % (concentration not given with the values); in the data active = inhibition mostly above about 10%, no sharp cut-off; inactive = mostly below about 6.7%
HDAC3 inh: human HDAC3 inhibition | inhibition, % at 8.3 µM | recombinant HDAC3, fluorogenic peptide/trypsin coupled, fluorescence | actives 0.15% (n = 320,000); in the data active = inhibition above about 26%, passing the limit was not always enough; inconclusive = no clear call, values can overlap the other calls
Target sequence (O15379 whole entry, looked up): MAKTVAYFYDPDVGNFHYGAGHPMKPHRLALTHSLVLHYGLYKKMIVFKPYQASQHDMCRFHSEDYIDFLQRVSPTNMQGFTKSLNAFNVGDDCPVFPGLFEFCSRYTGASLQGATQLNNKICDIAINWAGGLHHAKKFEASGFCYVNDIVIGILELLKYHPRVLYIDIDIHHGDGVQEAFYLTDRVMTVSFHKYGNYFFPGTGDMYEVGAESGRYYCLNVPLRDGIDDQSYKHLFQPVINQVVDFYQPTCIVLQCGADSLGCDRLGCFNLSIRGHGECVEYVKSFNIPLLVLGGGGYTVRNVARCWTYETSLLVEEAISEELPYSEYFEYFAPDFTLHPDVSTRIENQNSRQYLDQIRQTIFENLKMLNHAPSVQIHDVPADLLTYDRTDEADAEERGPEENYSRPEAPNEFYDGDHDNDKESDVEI
JMJD2C inh: inhibitors of human GASC-1 (JMJD2C) demethylase; AID 2099; GST-JMJD2C(1-420) H3K9me3 demethylation, DELFIA europium; inhibition, % at 2.35 µM; Q9H3R0; actives 0.069% (n = 330,000);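 active = more than half of a compound's replicate wells show inhibition beyond 50%, single wells judged on their own value; inconclusive = some, but no more than half, of replicates pass 50% inhibition; inactive = no replicate passes 50% inhibition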;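 note: signal counts dimethyl H3K9 product captured on neutravidin plate; 0% = median of DMSO wells and 100% = 0.3 times that DMSO median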
Arrestin-AP2 inh: inhibitors of human beta-arrestin and AP2 interaction | FITC-arrestin peptide / GST-AP2 beads, flow cytometry; AP2 beta2 appendage carries R879A mutation | inhibition, % at 10 µM | actives 0.31% (n = 340,000) | AID 504490;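 active = inhibition above a set limit, near 3 SD of compounds lacking own fluorescence, cut at about 54% in these data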;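 note: plate controls were DMSO wells for no effect and 5 µM unlabelled arrestin peptide for full effect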
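system = GST-tagged AP2 beta2-adaptin appendage (R879A) on 4 µm glutathione beads | reagent = FITC-labelled arrestin peptide probe, 50 nM final | schedule = compound with beads 12 min RT, then probe 1 h RT | signal = HyperCyt-sampled flow cytometry, FL1 channel, ex 488/em 535 nm | read-out = percent response from loss of bead-bound FITC fluorescence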
Pemphigus Ab inh: human desmoglein-3 autoantibody binding inhibition. P32926. DSG3-coupled beads, scFv-anti-DSG3-GFP binding, flow cytometry; hits give low values. binding (percent of control), % at 10 µM. actives 0.48% (n = 310,000). AID 588358;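 active = binding more than 3 SD below its plate's average and above zero; inconclusive = below that plate limit but binding exactly zero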;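 note: hits lower antibody fragment binding to DSG3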
* = called active by the depositor; i = inactive; ? = inconclusive; nt = not tested or not shown; + = active, no number.

SMILES	T cell modulator	LANA-H2B inh	HDAC3 inh	JMJD2C inh	Arrestin-AP2 inh	Pemphigus Ab inh
COc1ccc(/C=N/NC(=O)c2ccco2)cc1Cn1nc(C)c([N+](=O)[O-])c1C	331	-2	-1	-8	14	-160*
CCc1ccc(NC(=O)C(C)OC(=O)Cn2[nH]c(=O)c3ccccc3c2=O)cc1 (stereo not drawn)	nt	nt	nt	nt	nt	98
Cc1nc(N)sc1-c1csc(Nc2ncccn2)n1	nt	nt	nt	29	15	-54*
CCOC(=O)COn1c(=O)c(-c2ccc(F)cc2)[n+]([O-])c2ccccc21	160	-1	-2	0	7	94
Nc1c(C(=O)Nc2cccc(F)c2)nnn1-c1cccc(C(F)(F)F)c1	92	-4	-7	-10	36	93*
O=c1nc2sc3ccccc3n2c(=O)n1-c1cccc(Cl)c1	218	1	-2	-2	9	89
CCCn1c(=O)cc(N)n(-c2ccc(OC(F)(F)F)cc2)c1=O	429	-1	0	12	16	110
O=S(=O)(Nc1nccs1)c1ccc(Br)cc1	275	2	7	-5	18	87
COc1cccc(-c2nc(CS(=O)CC(=O)NC3CCCCC3)c(C)o2)c1 (stereo not drawn)	680	4	2	10	-1	55*
COC(=O)[C@]1(C)N[C@H](CN(C)S(=O)(=O)c2ccc(C)cc2)[C@@H]2C(=O)N(Cc3ccccc3)C(=O)[C@@H]21	155	5	-2	62*	-3	113
CSCCC(NC(=O)c1ccccc1Br)C(=O)NCC1CCCCC1 (stereo not drawn)	356	2	0	-3	20	106*
O=C(Cn1nnc(-c2ccccc2)n1)N/N=C/c1cc([N+](=O)[O-])c(Cl)cc1Cl	195	3	4	-1	4	74*
COCc1c(C(=O)OCC(=O)NCc2ccco2)oc2ccccc12	386	4	1	1	-5	100
Cc1c(N=C2NN=C(c3c[nH]c4ccccc34)CS2)c(=O)n(-c2ccccc2)n1C	278	-2	nt	12	7	85*
O=C(NNc1c(F)c(F)cc(F)c1F)c1cc2ccccc2oc1=O	0.0*	2	1	2	-10	nt
CC(C)Oc1ccc(S(=O)(=O)N2CCOCC2)cc1NC(=O)CC1OC(=O)c2ccccc21 (stereo not drawn)	341	16*	-3	-8	-7	119
CN(C(=O)CCOc1ccccc1)c1c(N)n(Cc2ccccc2)c(=O)[nH]c1=O	263	nt	nt	-6	-4	63*
COc1ccc(S(=O)(=O)NC2CC(C)(C)NC(C)(C)C2)cc1	355	1	-1	-8	6	111
O=C(NCCCCc1ccccc1)Nc1cccc(F)c1	278	5	1	12	5	111
CCCc1nc2c(=O)n(C)c(=O)nc-2n(C)n1	nt	nt	nt	nt	14	nt
COC(=O)[C@H](Cc1ccccc1)NC(=O)NC(C)CCc1ccccc1 (stereo partly drawn)	166	3	-5	-1	-2	105
Cc1ccc2[nH]c(C(=O)N3CCC(C(N)=O)CC3)cc2c1	459	10	4	-2	-8	110
CCOC(=O)Cc1csc(NC(=O)COc2ccc(C)cc2)n1	161	3	2	1	9	105
O=C(c1cccs1)n1nc(-c2ccccc2)nc1NCc1ccc(F)cc1	134	6	0	3	-5	101
C(=Nn1cnnc1)c1ccc2c(c1)CCC2	nt	nt	nt	nt	nt	97
SMILES	T cell modulator	LANA-H2B inh	HDAC3 inh	JMJD2C inh	Arrestin-AP2 inh	Pemphigus Ab inh
CS(=O)(=O)N(CC(=O)NCC1CCCO1)Cc1ccc(Cl)cc1 (stereo not drawn)	101	2	4	2	25	101
O=C(Oc1ccc(-c2ccccc2)cc1)c1ccco1	nt	nt	nt	nt	0	90
O=S(=O)(NCc1ccccc1)c1ccc(S(=O)(=O)N(Cc2cccs2)CC2CCCO2)cc1 (stereo not drawn)	160	1	-6	3	8	90*
CCOc1ccc(C(=O)OCC(=O)Nc2cc(S(=O)(=O)N3CCOCC3)ccc2N2CCOCC2)cc1	nt	nt	nt	nt	12	-19*
CCC(C)NC(=O)C(=O)NCC1CCCN1CC (stereo not drawn)	208	3	-1	-2	3	113
CC1(C)Cc2c(c(N3CCOCC3)nc3sc(C(N)=O)c(N)c23)CO1	648	1	2	-1	-7	106
O=C(NCC(=O)N1CCOCC1)c1ccc(Cl)c(Cl)c1	223	-3	3	11	-1	145
O=c1cc(C(F)(F)F)nc(SCc2cccnc2)[nH]1	518	1	-1	1	-8	102
COC(=O)c1ccc(NC(=O)NC2CCCCC2)cc1	168	1	-14	4	7	100
O=C(COc1ccc2ccccc2c1Br)N1CCCCC1	289	2	1	-4	-12	119
C=CCC[C@@H](Cc1ccc(F)cc1)C(=O)OC[C@@H](Cc1c[nH]c2ccccc12)NC(=O)[C@@H](CC=C)CC(=O)N(CCO)Cc1ccccc1	807	+	-2	-3	-6	99
O=c1cc(-c2ccccc2Cl)oc2cccc(O)c12	243	6	1	4	0	102
C=CCNC(=S)NNC(=O)c1ccc(OCC)cc1	273	-1	-3	-7	-13	77
C[C@@H]1NC(=O)[C@H](CCC(N)=O)NC(=O)c2cc([N+](=O)[O-])cc(I)c2NCC[C@@H](C(N)=O)NC1=O	721	-2	5	18	nt	nt
N#Cc1c(Cl)nsc1NCCN1CCOCC1	236	1	-12	-1	34	96
CCCCn1c(N)c(N(CCOC)C(=O)c2cnc(C)cn2)c(=O)[nH]c1=O	226	1	1	0	-7	103
O=C(C1CC12CCCC2)N1CCC(CO)(Cc2ccccc2Cl)CC1 (stereo not drawn)	172	19*	-10	10	-9	103
O=CC(O)C1OC(=O)C(O)C1O (stereo not drawn)	nt	nt	nt	nt	4	86*
Cc1oc(-c2ccc(Cl)cc2)nc1CS(=O)CC(=O)NCc1ccccc1 (stereo not drawn)	214	1	-5	-14	27	67*
Cc1cccc(C)c1NC(=S)NN(Cc1ccccc1)c1ccccc1	90	-9	3	72*	8	nt
COc1ccc(CN2CNc3nc4ccccc4n3C2)cc1	640	22*	0	4	-1	108
Cc1cc(Oc2ccc(C)c(Cl)c2)nc(SCC(=O)c2ccccc2)n1	580	16*	-10	-1	6	99
